From ChEMBL document CHEMBL1156797, “Synthesis and antiplasmodial activity of new indolone N-oxide derivatives” (J Med Chem, 2010)

Tests used:
Plasmodium falciparum [1] = assay: Antimalarial activity against Plasmodium falciparum K1 assessed as [3H]hypoxanthine incorporation by scintillation counting; format: functional, organism-based
[2] = Cytotoxicity against human KB cells after 72 hrs by alamar blue assay; format: cell-based
Summary of the method: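 KB cells were seeded at 4×10^4 cells/mL in RPMI 1640 with 10% heat-inactivated FCS and left 24 h at 37 °C, 5% CO2. A dilution series was added in triplicate for 72 h, then AlamarBlue for 2–4 h. Fluorescence was read at ex 530/em 585 nm, with podophyllotoxin as positive control and values from curve fitting.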

Plasmodium falciparum [3] = assay: Antimalarial activity against drug-sensitive Plasmodium falciparum 3D7 assessed as [3H]hypoxanthine incorporation by scintillation counting; format: functional, organism-based
Plasmodium falciparum [4] = assay: Antimalarial activity against chloroquine-resistant Plasmodium falciparum FcB1 assessed as [3H]hypoxanthine incorporation after 48 hrs by beta-counter; format: functional, organism-based; settings: FcB1/Columbia
Summary of the method: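 Primary assay (Toulouse) on FcB1 cultured in RPMI with 25 mM HEPES and 10% human serum, O RBCs. Serial dilutions in triplicate, 2% parasitaemia, 2% haematocrit, 48 h at 37 °C, 5% CO2. [3H]-hypoxanthine added at 24 h, freeze-thaw harvest, β-counting. IC50 by linear regression on the linear segment of the semilog inhibition curve. Three independent repeats.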

Plasmodium falciparum [5] = assay: Resistance index, ratio of IC50 for chloroquine-resistant Plasmodium falciparum K1 to IC50 for drug-sensitive Plasmodium falciparum 3D7; format: functional
[6] = Cytotoxicity against human MCF7 cells after 48 hrs by MTT assay; format: cell-based
[7] = Selectivity index, ratio of CC50 for human KB cells to IC50 for drug-sensitive Plasmodium falciparum 3D7; format: functional
Summary of the method: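 The 3D7 value came from [3H]hypoxanthine incorporation: synchronized culture at 0.5% parasitaemia, 2.5% hematocrit, Albumax-supplemented medium, 2-fold dilutions from 100 to 0.05 μM in triplicate, label added at 24 h and harvested at 48 h.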

[8] = Selectivity index, ratio of CC50 for human MCF7 cells to IC50 for chloroquine-resistant Plasmodium falciparum FcB1; format: functional
Summary of the method: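 XTT 0.5 mg/mL added for 180 min, formazan read at 450 nm, value taken from dose–response curves, two experiments in triplicate. This CC50 is divided by the FcB1 IC50 to give the index.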

Plasmodium falciparum [9] = assay: Resistance index, ratio of IC50 for chloroquine-resistant Plasmodium falciparum FcB1 to IC50 for drug-sensitive Plasmodium falciparum 3D7; format: functional

Row | Compound | IC50 (Plasmodium falciparum [1]) [nM] | CC50 at 72 h [2] [nM] | IC50 (Plasmodium falciparum [3]) [nM] | IC50 (Plasmodium falciparum [4]) [nM] | Ratio IC50 (Plasmodium falciparum [5]) | CC50 at 48 h [6] [nM] | Ratio CC50/IC50 [7] | Ratio CC50/IC50 [8] | Ratio IC50 (Plasmodium falciparum [9])
1 | COc1ccc2c(c1)C(=O)C(c1ccc(Cl)cc1)=[N+]2[O-] | 59 | 469000 | 62 | 210 | 1 | 21500 | 7564 | 102 | 3.4
2 | COc1ccc2c(c1)C(=O)C(c1ccc(C)cc1)=[N+]2[O-] | 20 | 56000 | 27 | 52 | 0.7 | > 37500 | 2074 | >721 | 1.9
3 | COc1ccc2c(c1)C(=O)C(c1ccc(Oc3ccccc3)cc1)=[N+]2[O-] | < 1.5 | 5600 | 37 | 193 | <0.04 | 7700 | 151 | 40 | 5.2
4 | COc1ccc2c(c1)C(=O)C(c1ccc(Cl)c(C(F)(F)F)c1)=[N+]2[O-] | 5 | < 1400 | 69 | 50 | 0.1 | 13500 | <20 | 270 | 0.7
5 | COc1ccc2c(c1)C(=O)C(c1ccc(C)c(C)c1)=[N+]2[O-] | 178 | 148000 | 142 | 37 | 1.2 | 26000 | 980 | 702.7 | 0.3
6 | COc1ccc2c(c1)C(=O)C(c1cccc(Cl)c1)=[N+]2[O-] | 96 | 64000 | 139 | 21 | 0.7 | 5200 | 688 | 248 | 0.2
7 | O=C1C(c2ccc(Cl)c(Cl)c2)=[N+]([O-])c2ccccc21 | 80 | 570000 | 98 | 155 | 0.8 | 13700 | 5816 | 88 | 1.6
8 | COc1ccc2c(c1)C(=O)C(c1ccc(C(F)(F)F)cc1)=[N+]2[O-] | 1.9 | 110000 | < 0.5 | 43 | 3.8 | 11700 | >220 | 273 | 86
9 | COc1ccc2cc(C3=[N+]([O-])c4ccccc4C3=O)ccc2c1 | – | 233000 | – | – | – | 15300 | 2589 | – | –
10 | COc1ccc(C2=[N+]([O-])c3ccc(OC)cc3C2=O)cc1 | 16 | 874000 | 82 | 40 | 0.2 | > 35300 | 10658 | >882 | 0.5
11 | C[C@H]1[C@H](OC(=O)CCC(=O)[O-])O[C@@H]2O[C@@]3(C)CC[C@H]4[C@H](C)CC[C@@H]1[C@@]24OO3.[Na+] [SODIUM ARESUNATE] | 4 | 36200 | 4 | 6 | 1 | 9800 | 9045 | 1633 | 1.5
